# Hits are enriched below; roughly 2.8% of the tested compounds scored in any of these assays.
# dFosB act: enhances mouse delta FosB homodimer DNA binding; purified delta FosB, TAMRA-CDK5 oligo fluorescence polarization; percent of positive-control signal above neutral wells; activation, % at 25 µM; 340,000 tested, 0.99% active; AID 493131;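 active = mean activation above about 17%, with every replicate also reaching it, limit read from the data, passing the limit was not always enough; inconclusive = only one of the two conditions met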
# Target sequence (P13346 whole entry, looked up): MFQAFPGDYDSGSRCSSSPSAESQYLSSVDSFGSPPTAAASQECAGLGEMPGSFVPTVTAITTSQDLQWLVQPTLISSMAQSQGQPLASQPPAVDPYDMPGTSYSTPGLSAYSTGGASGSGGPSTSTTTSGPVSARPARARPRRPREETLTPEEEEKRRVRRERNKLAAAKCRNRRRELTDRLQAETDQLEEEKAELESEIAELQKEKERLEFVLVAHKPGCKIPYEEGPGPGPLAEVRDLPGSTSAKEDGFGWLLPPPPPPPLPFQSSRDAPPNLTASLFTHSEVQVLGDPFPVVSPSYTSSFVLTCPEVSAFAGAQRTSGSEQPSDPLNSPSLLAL
# CAL PDZ FP-1: blocks peptide binding to the human CAL PDZ domain; Q9HD26; purified CAL PDZ, TMR-peptide fluorescence polarization, 1 h; inhibition, % at 24.9 µM; 300,000 tested, 0.92% active;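 active = mean inhibition of at least 30% with at least half of replicates also reaching 30%; inconclusive = no clear call, values can overlap the other calls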;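 note: 0% = DMSO neutral control and 100% = excess unlabeled competitor peptide PRC23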
# SR-BI HDL uptake: inhibitors of mouse SR-BI mediated HDL lipid uptake | Q61009 | ldlA[mSR-BI] CHO cells, DiI-HDL uptake fluorescence, 3 h | inhibition, % at 12.5 µM | 320,000 tested, 0.96% active | AID 488896;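 active = mean replicate inhibition of at least 70% and a set share of replicates each scoring 70 or more; inconclusive = meets just one of the two criteria; inactive = fails both criteria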;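 note: 0% = median of neutral control wells and 100% = median of positive control wells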
# SR-BI DiI-HDL act: enhances SR-BI lipid uptake from DiI-HDL | activation, % at 12.5 µM | CHO ldlA[mSR-BI] cells, DiI-HDL uptake fluorescence, 3 h; 100 = double the neutral-control signal | 320,000 tested, 0.096% active;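 active = mean replicate activation of at least 60% and every replicate at or above 60%; inconclusive = mean or all-replicate condition met, but not both; inactive = mean below 60% and not all replicates reaching 60%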;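 note: 0% = median plate neutral-control signal and 100% = twice that signal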
#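 Material – SR-BI-overexpressing, LDLR-lacking CHO cells · Medium – BSA-supplemented, HEPES-buffered Ham's F12, pH 7.4 · Doses – single concentration · Times – compound with DiI-HDL co-incubation, 3 h at 37 °C · Measured by – bottom-read fluorescence, 550/595 nm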
# CAL PDZ FP-2: blocks peptide binding to human CAL PDZ domain; 330,000 tested, 0.02% active; inhibition, % at 20 µM; purified CAL PDZ, TMR-peptide fluorescence polarization, 1 h; Q9HD26;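 active = highest replicate inhibition of at least 40%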;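 note: plate controls were DMSO neutral control wells for no effect and unlabeled competitor peptide control wells for full effect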
#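 Read-out basis: mP drop reported as inhibition | Assay system: Tagged CAL PDZ protein CerCALP, purified | Benchmarks: Unlabelled peptide for full inhibition, DMSO wells as neutral | Schedule: 1 h incubation at room temperature before polarization reading | Buffer or medium: Sodium phosphate/NaCl buffer pH 7.4 with TCEP, IgG, Thesit | Doses: Single point, 20 µM | Measured by: Fluorescence polarization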
# * hit, by the source's call; u = inconclusive; x = no result given.
SMILES,dFosB act,CAL PDZ FP-1,SR-BI HDL uptake,SR-BI DiI-HDL act,CAL PDZ FP-2
CN1CCC(N(C)C(=O)c2ccc(Cl)c(S(=O)(=O)Nc3cc(Cl)ccc3Cl)c2)CC1,3,1,-28,28,0
O=C(NCc1cccnc1)C(=O)NCC1OCCCN1S(=O)(=O)c1ccc(F)cc1 (centres undefined),1,-3,-11,11,1
O=C(Nc1ccccc1)c1cccc(NC(=O)c2ccco2)c1,-6,-8,13,-13,-2
Nc1nnc(SCC(=O)c2ccc([N+](=O)[O-])cc2)s1,2,35*,-43,43,17
COC(=O)c1c(NC(=O)CS(=O)(=O)c2ccccc2)sc(C)c1C,-10,45*,43,-43,-2
CCc1cccc(NS(=O)(=O)c2c(C)nc3scc(C)n3c2=O)c1,-7,-4,x,x,-2
Cc1ccc(C(=O)NC(=C(Cl)Cl)S(=O)(=O)c2ccccc2)cc1,-1,-1,-7,7,-2
CC1=NN(C(=O)c2ccc(Br)cc2)C(O)(C(F)(F)OC(F)(F)F)C1 (centres undefined),-6,-3,78*,-78,0
O=C(NCCN1C(=O)S/C(=C\c2ccccc2F)C1=O)C1=COCCO1,-5,-3,-7,7,-2
CCCn1nc(C(=O)Nc2nc(-c3ccccn3)cs2)c2ccccc2c1=O,-4,-2,59,-59,-2
CN(C)c1ccc(/C=N/NC(=O)C(=O)/C=C2\NC3(CCCC3)Cc3ccccc32)cc1,-8,-1,94*,-94,-2
Clc1ccc2c(N/N=C/c3cccnc3)ccnc2c1,-27,1,7,-7,-6
CC1CC(C)(C)CC2(C1)NC(=O)N(CC(=O)Nc1ccc(N3CCCCC3)cc1)C2=O (centres undefined),-3,x,73*,x,0
COc1ccc(-c2ncncc2-c2ccc(OC)c(OC)c2)c(O)c1,-1,-6,31,-31,x
COc1ccc(CCC(=O)OCC(=O)Nc2ccccc2)cc1,1,-7,x,x,-1
Oc1ccc(/C=C/c2ccc3ccccc3n2)cc1,-4,69*,24,-24,0
O=C(NCC(=O)N1CCN(Cc2ccccc2)CC1)c1ccc(Br)cc1,-4,41*,6,-6,-1
COc1cc(NC(=O)c2cc(C(C)C)on2)c(OC)cc1Cl,-9,-5,82*,-82,x
Cc1ccc(Nc2nc(N3CCOCC3)nc(N3CCOCC3)n2)cc1,-2,-4,40,-40,1
Cc1cc(C(=O)Nc2sc3c(c2C#N)CCCCC3)cs1,-8,x,79*,-79,-1
O=C(NCCc1ccccc1)C(=O)NCC1CCCN1S(=O)(=O)c1cccs1 (centres undefined),-4,-3,-4,4,-2
CCc1ccccc1NC(=O)c1ccc2c(O)c(S(=O)(=O)c3ccc(OC)cc3)c(=O)[nH]c2c1,-5,1,-5,5,-3
CCN(CC(=O)NCCC1=CCCCC1)S(=O)(=O)c1ccccc1,-1,-1,4,-4,-1
CSc1ccccc1NC(=O)C(C)N(C)CC(=O)N1CCN(Cc2ccccc2)CC1 (centres undefined),-11,1,19,-19,2
Cc1ccc(NC(=O)CNC(=O)c2ccc(C)o2)cc1,2,-1,1,-1,0
O=C(Nc1sc2c(c1-c1nc3ccccc3[nH]1)CCCC2)C1CCCC1,-5,-2,89*,-89,-2
COc1ccccc1C(=O)COC(=O)c1cccc(-n2cnnn2)c1,-1,21,16,-16,-1
O=C(NCC(=O)N1CCN(S(=O)(=O)c2ccc3c(c2)OCCO3)CC1)c1ccccc1Cl,-7,-2,-10,10,0
CC(O)CNCCNCc1cccs1 (centres undefined),1,47*,-9,9,14
COc1cc(OC)cc(C(=O)Nc2ccc(S(=O)(=O)Nc3ccccn3)cc2)c1,9,33*,14,-14,0
